The values below come from ChEMBL document CHEMBL4725436, “Gibberellin JRA-003: A Selective Inhibitor of Nuclear Translocation of IKKα” (ACS Med Chem Lett, 2020).

Activity calls are given as the source filed them. The calls are words filed in the database; no cut-off is given here. A value given as a limit tells only on which side of the number the result lay.

A short description of data set [1]: Selectivity index, ratio of IC50 for human Hs895SK cells to EC50 for human HS578T cells measured after 24 hrs by CellTiter-Glo luminescent assay. It counts as toxicity. As to conditions: Hs895SK cells (IC50) versus HS578T cells (EC50). The gist of the method:
(§1)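 High-throughput viability screen of test agents across a panel of 22 cancerous and noncancerous human cell lines. Viability was read by CellTiter-Glo luminescence.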
On the technique in general: Cellular ATP, detected with luciferase, serves as a proxy for viable cell number.

For another data set, the system named is RCK8. Nature of the data set: Cytotoxicity against human RC-K8 cells assessed as reduction in cell viability measured after 24 hrs by CellTiter-Glo luminescent assay. Format: functional, cell-based. As to conditions: RCK8, 24 h. In short, it runs like this:
as §1

The target of data set [2] is T1, Inhibitor of nuclear factor kappa-B kinase subunit beta (Homo sapiens) (UniProt O14920).
T1 sequence (whole entry): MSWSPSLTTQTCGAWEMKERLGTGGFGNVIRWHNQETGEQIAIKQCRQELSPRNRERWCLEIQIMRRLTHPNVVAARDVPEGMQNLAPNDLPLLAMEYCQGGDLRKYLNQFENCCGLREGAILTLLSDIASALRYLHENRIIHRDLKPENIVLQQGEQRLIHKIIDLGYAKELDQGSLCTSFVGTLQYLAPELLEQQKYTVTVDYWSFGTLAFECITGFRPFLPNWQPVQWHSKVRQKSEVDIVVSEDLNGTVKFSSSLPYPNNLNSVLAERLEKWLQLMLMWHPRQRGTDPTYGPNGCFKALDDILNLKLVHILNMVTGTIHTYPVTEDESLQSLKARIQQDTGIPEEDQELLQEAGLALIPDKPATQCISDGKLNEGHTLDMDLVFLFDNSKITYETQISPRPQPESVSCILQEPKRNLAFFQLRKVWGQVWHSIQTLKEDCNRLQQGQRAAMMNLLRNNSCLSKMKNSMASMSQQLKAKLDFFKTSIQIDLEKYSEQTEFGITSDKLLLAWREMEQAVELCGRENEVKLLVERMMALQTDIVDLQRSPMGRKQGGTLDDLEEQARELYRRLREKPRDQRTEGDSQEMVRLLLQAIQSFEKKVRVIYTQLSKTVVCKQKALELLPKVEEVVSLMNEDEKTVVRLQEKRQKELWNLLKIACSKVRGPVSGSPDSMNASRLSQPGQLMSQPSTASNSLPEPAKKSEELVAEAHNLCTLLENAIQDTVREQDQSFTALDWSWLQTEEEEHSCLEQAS
Nature of the data set: Inhibition of IKKbeta in human HeLa cells assessed as reduction in IL-1 beta-stimulated IKK beta nuclear translocation at 10 uM pretreated with compound for 4 hrs followed by stimulation with IL-1 beta for 1 hr by immunohistochemical staining/confocal microscopy. It counts as cell-based. The gist of the method: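 HeLa cells were pretreated with DMSO or test agent for 4 h, then stimulated with IL-1β (or vehicle) for 1 h. NF-κB pathway members were immunostained with AF488-tagged antibodies, nuclei were counterstained with DAPI, and compartmental localization was imaged by confocal microscopy.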

Data set [3] is described as follows: Selectivity index, ratio of IC50 for human Hs578Bst cells to EC50 for human RC-K8 cells measured after 24 hrs by CellTiter-Glo luminescent assay. Format: toxicity. As to conditions: Hs578Bst cells (IC50) versus RC-K8 cells (EC50). In short, it runs like this: as §1
Data set [4] in a line: Selectivity index, ratio of IC50 for human Hs895SK cells to EC50 for human HCC1599 cells measured after 24 hrs by CellTiter-Glo luminescent assay. It counts as toxicity. As to conditions: Hs895SK cells (IC50) versus HCC1599 cells (EC50). The gist of the method: as §1
Data set [5] is described as follows: Selectivity index, ratio of IC50 for human HS895SK cells to EC50 for human RC-K8 cells measured after 24 hrs by CellTiter-Glo luminescent assay. The gist of the method: as §1
A short description of data set [6]: Selectivity index, ratio of IC50 for human Hs578Bst cells to EC50 for human HS578T cells measured after 24 hrs by CellTiter-Glo luminescent assay. It counts as toxicity. As to conditions: Hs578Bst cells (IC50) versus HS578T cells (EC50). In short, it runs like this: as §1
The next data set has as its system Hs-578T. Nature of the data set: Cytotoxicity against human Hs-578T cells assessed as reduction in cell viability measured after 24 hrs by CellTiter-Glo luminescent assay. Format: functional, cell-based. In short, it runs like this: as §1
The subject of a further data set is NCI-H446. Nature of the data set: Cytotoxicity against human NCI-H446 cells assessed as reduction in cell viability measured after 24 hrs by CellTiter-Glo luminescent assay. Format: functional, cell-based. As to conditions: NCI-H446, 24 h. In short, it runs like this: as §1
The nature of data set [7]: Selectivity index, ratio of IC50 for human HS895SK cells to EC50 for human SU-DHL-4 cells measured after 24 hrs by CellTiter-Glo luminescent assay. In short, it runs like this:
as §1

Data set [8] is described as follows: Selectivity index, ratio of IC50 for human Hs888Lu cells to EC50 for human SU-DHL-4 cells measured after 24 hrs by CellTiter-Glo luminescent assay. Format: toxicity. As to conditions: Hs888Lu cells (IC50) versus SU-DHL-4 cells (EC50). In short, it runs like this: as §1
The subject of a further data set is HEK-293T. Nature of the data set: Inhibition of IKKalpha/IKKbeta in human HEK293T cells transfected with firefly luciferase gene assessed as inhibition of NF-kappaB signalling at 10 uM by luciferase reporter gene assay. Format: cell-based. (Reporter assays use an easily measured gene product as a stand-in for the process of interest.)
The nature of data set [9]: Selectivity index, ratio of IC50 for human Hs888Lu cells to EC50 for human CA46 cells measured after 24 hrs by CellTiter-Glo luminescent assay. Format: toxicity. As to conditions: Hs888Lu cells (IC50) versus CA46 cells (EC50). The gist of the method: as §1
A short description of data set [10]: Selectivity index, ratio of IC50 for human Hs888Lu cells to EC50 for human RC-K8 cells measured after 24 hrs by CellTiter-Glo luminescent assay. Format: toxicity. As to conditions: Hs888Lu cells (IC50) versus RC-K8 cells (EC50). In short, it runs like this: as §1
The subject of another data set is PSN1. Nature of the data set: Cytotoxicity against human PSN1 cells assessed as reduction in cell viability measured after 24 hrs by CellTiter-Glo luminescent assay. It counts as functional, cell-based. As to conditions: PSN1, 24 h. The gist of the method: as §1
The nature of data set [11]: Cytotoxicity against human Hs895SK cells assessed as reduction in cell viability measured after 24 hrs by CellTiter-Glo luminescent assay. Format: cell-based. As to conditions: Hs 895.Sk. In short, it runs like this:
as §1

Data set [12] deals with T1, Inhibitor of nuclear factor kappa-B kinase subunit beta (Homo sapiens). Nature of the data set: Inhibition of IKK beta nuclear translocation in human HEK-293T cells assessed as reduction in IKK beta level in nucleus at 15 uM pretreated with compound for 1 hr followed by stimulation with IL-1 beta for 3 hrs by western blot analysis. It counts as subcellular. The gist of the method:
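HEK 293T cells were pretreated with vehicle or test agent, then stimulated with IL-1β (or vehicle). Cells were lysed and nuclei separated, and the cytosolic and nuclear fractions were each probed for IKKα and IKKβ by Western blotting.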
In general terms: In western blotting, separated proteins are transferred to a membrane and probed.

Data set [13] is described as follows: Cytotoxicity against human Hs895T cells assessed as reduction in cell viability measured after 24 hrs by CellTiter-Glo luminescent assay. It counts as functional, cell-based. In short, it runs like this: as §1
Data set [14] is described as follows: Selectivity index, ratio of IC50 for human Hs888lu cells to EC50 for human HCC1599 cells measured after 24 hrs by CellTiter-Glo luminescent assay. In short, it runs like this: as §1
A short description of data set [15]: Selectivity index, ratio of IC50 for human HS895SK cells to EC50 for human CA46 cells measured after 24 hrs by CellTiter-Glo luminescent assay. In short, it runs like this: as §1
Data set [16] can be described thus: Selectivity index, ratio of IC50 for human Hs578Bst cells to EC50 for human CA46 cells measured after 24 hrs by CellTiter-Glo luminescent assay. It counts as toxicity. As to conditions: Hs578Bst cells (IC50) versus CA46 cells (EC50). The gist of the method: as §1
Data set [17] is described as follows: Selectivity index, ratio of IC50 for human Hs578Bst cells to EC50 for human HCC1599 cells measured after 24 hrs by CellTiter-Glo luminescent assay. It counts as toxicity. As to conditions: Hs578Bst cells (IC50) versus HCC1599 cells (EC50). In short, it runs like this: as §1

Take `C=C1C[C@]23C[C@@]1(O)CC[C@H]2[C@@]12C=CC(=O)[C@@](C)(C(=O)O1)[C@H]2[C@@H]3C(=O)OC`: the selectivity ratio at 24 h in data set [1] is > 500; in data set [3] it was 500; in data set [4], 500; in data set [6], 500; in data set [8], 500; in data set [9] it was 500. Moreover, the selectivity ratio at 24 h in data set [10], in [16] and in data set [17] was 500 throughout. Also, the half-maximal effective concentration (EC50) was < 0.04 µM in the data set with RCK8, < 0.04 µM in the data set with Hs-578T, 0.061 µM in the data set with NCI-H446 and 9.2 µM in data set [13]. Also, the inhibition result in data set [2] and in data set [12] was “Active” each time. The “Ratio IC50/EC50” value in [5], in data set [7], in data set [14] and in data set [15] was 500 throughout. Also, the inhibition in the data set with HEK-293T was 100%. In addition, the IC50 (in the data set with PSN1; in [11]) was > 10 µM in each case.

For orientation: EC50 means the concentration at which the effect is half-maximal. As a reminder, the inhibition is the share of the control response that was lost under treatment. The IC50 is the concentration that gives 50% inhibition.
